Test results as given in ChEMBL document CHEMBL1121813, “Dihydrochalcone sweeteners. A study of the atypical temporal phenomena” (1981).

How the values were obtained:
Format in all cases: functional
[1] = organism: Homo sapiens; experiment: Experimentally determined perceived intensity of compound at a concentration of 2000 ppm (mean value)
Summary of the method: (§1)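 Trained human sensory panel of judges tasted aqueous solutions of the compound. Samples had to be ≥95 weight % pure (HPLC, proton titration, Karl Fischer), non-mutagenic in five Salmonella typhimurium strains with and without microsomal activation, and non-toxic in a single-oral-dose mouse test. Perceived intensity (Ip) was read from time–intensity curves at 4- or 6-s intervals and averaged. Outliers at the 95% level were rejected by t-value. Values reported as mean (2Sm).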

[2] = organism: Homo sapiens; experiment: Number of taste judgments per compound
[3] = organism: Homo sapiens; experiment: Percentage of judgments reporting an aftertaste at a concentration of 2000 ppm and character thereof
Summary of the method: (§2)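 Trained judges tasted aqueous solutions of the compounds, which had to be ≥95 weight percent pure and to have passed mutagenicity and single oral dose toxicity screening. The value is the percentage of panel judgments reporting an aftertaste. Where given, its character is recorded as sweet, bitter or bitter-sweet.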

[4] = organism: Homo sapiens; experiment: Sweet character at a concentration of 720 ppm (mean value)
[5] = organism: Homo sapiens; experiment: Intensity calculated on a weight basis relative to an 85500 ppm sucrose solution at a concentration of 720 ppm (mean value)
Summary of the method: (§3)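 Trained human panel tasted aqueous solutions of purity-checked (≥95 weight percent) compounds cleared for mutagenicity and mouse oral toxicity. Weight-basis intensity I_w = perceived intensity × (85500 ppm sucrose / compound concentration in ppm). The mean is reported with 2S_m limits; data deviating excessively at 95% confidence were rejected by the t-value method.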

[6] = organism: Homo sapiens; experiment: Sour character at a concentration of 720 ppm (mean value)
[7] = organism: Homo sapiens; experiment: Intensity calculated on a molar basis relative to a 0.25 M sucrose solution at a concentration of 720 ppm (mean value)
Summary of the method: (§4)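 Trained human judges tasted aqueous solutions of the test compound; compounds were first required to be ≥95 weight percent pure and free of mutagenicity (five Salmonella typhimurium strains, ± microsomal activation) and of single oral dose mouse toxicity. Molar intensity I_m = perceived intensity × (0.25 M sucrose / compound molar concentration). The mean is reported with 2S_m limits; outliers were rejected at 95% confidence by t-value.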

[8] = organism: Homo sapiens; experiment: Other taste character at a concentration of 720 ppm (mean value)
Summary of the method: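 Trained human sensory panel (Swartz method) tasted dilute aqueous solutions of the compounds, which had to be ≥95 weight percent pure and free of mutagenicity and toxicity. Taste character is reported as the mean value with 2S_m limits. Data deviating excessively at the 95% confidence level were rejected by the t-value method.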

[9] = organism: Homo sapiens; experiment: Percentage of judgments reporting an aftertaste at a concentration of 720 ppm and character thereof
[10] = organism: Homo sapiens; experiment: Sweet / Bitter character at a concentration of 720 ppm (mean value); 50/50
[11] = organism: Homo sapiens; experiment: Experimentally determined perceived intensity of compound at a concentration of 720 ppm (mean value); summary of the method: as §1
[12] = organism: Homo sapiens; experiment: Bitter character at a concentration of 720 ppm (mean value)
Summary of the method: (§5)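 Trained human panel tasted aqueous solutions. Each judge reported whether there was an aftertaste and its character (sweet, bitter or bitter-sweet). The value is the percentage of judgments reporting a bitter aftertaste.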

[13] = organism: Homo sapiens; experiment: Salty character at a concentration of 720 ppm (mean value)
[14] = organism: Homo sapiens; experiment: Salty character at a concentration of 1011 ppm (mean value)
[15] = organism: Homo sapiens; experiment: Sweet character at a concentration of 1011 ppm (mean value)
[16] = organism: Homo sapiens; experiment: Intensity calculated on a molar basis relative to a 0.25 M sucrose solution at a concentration of 1011 ppm (mean value); summary of the method: as §4
[17] = organism: Homo sapiens; experiment: Sweet / Bitter character at a concentration of 1011 ppm (mean value)
[18] = organism: Homo sapiens; experiment: Experimentally determined perceived intensity of compound at a concentration of 1011 ppm (mean value); summary of the method: as §1
[19] = organism: Homo sapiens; experiment: Bitter character at a concentration of 1011 ppm (mean value); summary of the method: as §5
[20] = organism: Homo sapiens; experiment: Percentage of judgments reporting an aftertaste at a concentration of 1011 ppm and character thereof; Bitter-sweet; summary of the method: as §2
[21] = organism: Homo sapiens; experiment: Sour character at a concentration of 1011 ppm (mean value)
[22] = organism: Homo sapiens; experiment: Other taste character at a concentration of 1011 ppm (mean value)
Summary of the method: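 Trained human panel tasted aqueous solutions of each compound. Aftertaste is scored as the percentage of judgments reporting one, with its character coded sweet (s), bitter (b) or bitter-sweet (bs).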

[23] = organism: Homo sapiens; experiment: Intensity calculated on a weight basis relative to an 85500 ppm sucrose solution at a concentration of 1011 ppm (mean value); summary of the method: as §3

## COc1ccc(CNC(=O)c2c(O)cc(OCC(=O)[O-])cc2O)cc1O.[Na+]
[1]
  IP: 0
[2]
  Judgments: 1
[3]
  Judgments: 0

## COc1ccc(CCC(=N)c2c(O)cc(OCC(=O)[O-])cc2O)cc1O.[Na+]
[1]
  IP: 0
[2]
  Judgments: 1
[3]
  Judgments: 0

## COc1ccc(CCC(=O)c2c(O)cc(OCCCN)cc2O)cc1O
[2]
  Judgments: 1
[4]
  Taste character: 50
[5]
  IW: 180
[6]
  Taste character: 0
[7]
  IM: 190
[8]
  Taste character: 0
[9]
  Judgments: 100
[10]
  Taste character: 50
[11]
  IP: 1.5
[12]
  Taste character: 50
[13]
  Taste character: 0

## COc1ccc(CCc2noc3cc(OCCCS(=O)(=O)[O-])cc(O)c23)cc1O.[K+]
[14]
  Taste character: 0
[15]
  Taste character: 41
[16]
  IM: 56
[2]
  Judgments: 12
[17]
  Taste character: 52
[18]
  IP: 0.49
[19]
  Taste character: 38
[20]
  Judgments: 100
[21]
  Taste character: 0
[22]
  Taste character: 21
[23]
  IW: 41

## COc1ccc(CCC(=O)c2c(O)cc(OC(CC(O)CO)C(=O)[O-])cc2O)cc1O.[Na+] (stereo not drawn)
[1]
  IP: 0
[2]
  Judgments: 1
[3]
  Judgments: 0

## COc1ccc(/C=C/C(=O)c2ccc(OCC(=O)[O-])cc2O)cc1O.[Na+]
[1]
  IP: 0
[2]
  Judgments: 1
